According to ChEMBL document CHEMBL1146621, “Antiplatelet activity of benzylisoquinoline derivatives oxidized by cerium(IV) ammonium nitrate” (Bioorg Med Chem Lett, 2003):

Assays:
Type in all cases: functional
[1] = In vitro inhibition of Arachidonic acid (100 uM) induced platelet aggregatory activity.
[2] = Percentage inhibition against platelet activating factor (2 ng/mL) induced platelet aggregatory activity
[3] = In vitro inhibition of Collagen (10 ug/mL) induced platelet aggregatory activity
How it was run: (§1)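 Platelets were preincubated with test agent or vehicle (DMSO 0.5%) at 37 °C for 3 min before the inducer was added, and aggregation was then followed. Aspirin served as the positive control. IC50 values are reported as means ± SE (n=3).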

[4] = Percentage inhibition against thrombin induced platelet aggregatory activity; set-up: concentration or dose not given beside the values
[5] = In vitro inhibition of Collagen (10 ug/mL) induced platelet aggregatory activity.
[6] = Percentage inhibition against Platelet activating factor (2 ng/mL) induced platelet aggregatory activity
[7] = Inhibitory concentration required against Arachidonic acid (100 uM) induced platelet aggregatory activity; how it was run: as §1

SMILES	IC50 [5] [µM]	IC50 [6] [µM]	IC50 [7] [µM]	Inhibition [1] [%]	Inhibition [2] [%]	Inhibition [3] [%]	Inhibition [4] [%]
COc1cc2c(cc1OC)C(C(=O)c1ccc(Br)cc1)=NCC2	–	–	–	6	10	20	4
COc1cc2ccnc(C(=O)c3ccccc3Br)c2cc1OC	77.3	–	–	49	25	–	6
COc1cccc(C(=O)C2=NCCc3cc(OC)c(OC)cc32)c1	–	–	–	48	15	31	14
COc1cc2ccnc(C(=O)c3ccccc3Cl)c2cc1OC	52.1	82	77.1	–	–	–	30
COc1cc2c(cc1OC)C(C(=O)c1ccccc1OC)=NCC2	–	–	–	21	26	18	8
COc1ccc(Cc2nccc3cc(OC)c(OC)cc23)cc1	36.7	–	59.2	–	52	–	26
COc1ccccc1Cc1nccc2cc(OC)c(OC)cc12	51.2	–	66.2	–	20	–	8
COc1ccc(C(=O)c2nccc3cc(OC)c(OC)cc23)cc1	97	64.7	–	20	–	–	4
COc1cc2ccnc(C(=O)c3cccc(Cl)c3)c2cc1OC	72.6	–	–	35	47	–	4
CC(=O)Oc1ccccc1C(=O)O [ASPIRIN]	34.9	–	34.6	–	2	–	81
COc1cc2c(cc1OC)C(C(=O)c1cccc(Cl)c1)=NCC2	–	–	–	25	32	35	3
COc1cc2ccnc(C(=O)c3ccccc3OC)c2cc1OC	–	–	–	50	35	39	1
COc1cc2ccnc(C(=O)c3ccc(Cl)cc3)c2cc1OC	89.2	–	–	11	–	–	9
COc1cc2c(cc1OC)C(C(=O)c1ccc(Cl)cc1)=NCC2	66.1	–	–	48	22	–	18
COc1cccc(Cc2nccc3cc(OC)c(OC)cc23)c1	–	–	–	39	12	46	5
COc1cc2ccnc(C(=O)c3ccc(Br)cc3)c2cc1OC	–	–	–	22	44	36	5

Continued by falling IC50 [5], values first:

IC50 [5] [µM]	IC50 [6] [µM]	IC50 [7] [µM]	SMILES	Inhibition [1] [%]	Inhibition [2] [%]	Inhibition [3] [%]	Inhibition [4] [%]
99.2	–	–	COc1cc2ccnc(Cc3ccccc3Br)c2cc1OC	46	8	–	7
88.1	–	–	COc1cc2c(cc1OC)C(C(=O)c1ccccc1Cl)=NCC2	27	20	–	9
87	–	–	COc1ccc(C(=O)C2=NCCc3cc(OC)c(OC)cc32)cc1	19	41	–	10
74.5	75.8	–	COc1cc2c(cc1OC)C(C(=O)c1cccc(Br)c1)=NCC2	23	–	–	4
73.6	–	90.2	COc1cc2ccnc(Cc3cccc(Cl)c3)c2cc1OC	–	11	–	18
72.3	–	–	COc1cc2ccnc(Cc3ccccc3Cl)c2cc1OC	34	13	–	8
69	85	–	COc1cc2ccnc(C(=O)c3cccc(Br)c3)c2cc1OC	35	–	–	5
58.9	–	–	COc1ccc(C(O)c2nccc3cc(OC)c(OC)cc23)cc1 (stereo unspecified)	44	18	–	9
55.6	–	94	COc1cc2ccnc(Cc3ccc(Br)cc3)c2cc1OC	–	8	–	11
48.9	–	68.8	COc1cc2ccnc(Cc3cccc(Br)c3)c2cc1OC	–	23	–	8
39.1	73	37.7	COc1cccc(C(=O)c2nccc3cc(OC)c(OC)cc23)c1	–	–	–	46
32.7	–	51.3	COc1cc2ccnc(Cc3ccc(Cl)cc3)c2cc1OC	–	26	–	28
